Laboratory results published in ChEMBL document CHEMBL2057172, “Investigation of 7-benzylidenenaltrexone derivatives as resistance reverser for chloroquine-resistant Plasmodium chabaudi” (Bioorg Med Chem Lett, 2012).
Calls of active or inactive are those of the source. No cut-off for these calls is given here.

Columns and labels:
Plasmodium chabaudi = assay: Antimalarial activity against chloroquine-resistant Plasmodium chabaudi infected in mouse assessed as reversal of chloroquine-resistance at 10 mg/kg, po administered 4 days after post infection; assay type: functional, organism-based; design: dose 10 mg/kg
How it was run: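 Mice infected with CQ-resistant P. chabaudi. Test compounds were given perorally at 10 mg/kg, alongside CQ at 3 mg/kg given intraperitoneally. Resistance reversal was read at day 4 after infection. Groups were compared by one-way ANOVA followed by Dunnett's test.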

[1] = biological target: T1, Glutathione reductase, putative (Plasmodium chabaudi) (UniProt A0A077YEX9); assay: Inhibition of Plasmodium chabaudi glutathione reductase assessed as residual reduced glutathione level after 30 mins in absence of glutathione S-transferase
How it was run: (§1)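 Compounds were incubated with GSH, with or without GST, at 37 °C for 30 min. The residual GSH ratio was obtained from the absorbance of the medium.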

[2] = biological target: T1, Glutathione reductase, putative (Plasmodium chabaudi); assay: Inhibition of Plasmodium chabaudi glutathione reductase assessed as residual reduced glutathione level after 30 mins in presence of glutathione S-transferase; how it was run: as §1

T1 sequence (A0A077YEX9 as listed by the source): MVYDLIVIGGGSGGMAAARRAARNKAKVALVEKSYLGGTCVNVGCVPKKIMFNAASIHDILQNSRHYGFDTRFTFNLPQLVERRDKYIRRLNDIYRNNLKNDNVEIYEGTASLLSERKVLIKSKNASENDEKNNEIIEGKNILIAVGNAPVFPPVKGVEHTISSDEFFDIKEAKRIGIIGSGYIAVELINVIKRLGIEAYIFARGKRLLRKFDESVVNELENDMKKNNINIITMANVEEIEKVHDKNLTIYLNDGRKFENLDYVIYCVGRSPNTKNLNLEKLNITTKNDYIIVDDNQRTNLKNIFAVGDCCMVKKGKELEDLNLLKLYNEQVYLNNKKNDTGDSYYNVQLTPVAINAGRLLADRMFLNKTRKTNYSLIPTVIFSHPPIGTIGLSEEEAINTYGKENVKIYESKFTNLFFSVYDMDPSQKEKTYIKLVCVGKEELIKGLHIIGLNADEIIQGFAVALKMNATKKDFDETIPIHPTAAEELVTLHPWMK

Row | SMILES | Activity (Plasmodium chabaudi) | inhibition [1] | inhibition [2]
1 | O=C1/C(=C/c2ccccc2)C[C@@]2(O)[C@H]3Cc4ccc(O)c5c4[C@@]2(CCN3CC2CC2)[C@H]1O5 | Active |  | 
2 | COc1ccc(/C=C2\C[C@@]3(O)[C@H]4Cc5ccc(O)c6c5[C@@]3(CCN4CC3CC3)[C@@H](O6)C2=O)cc1 | Active |  | 
3 | O=C1[C@@H](Cc2ccccc2)C[C@@]2(O)[C@H]3Cc4ccc(O)c5c4[C@@]2(CCN3CC2CC2)[C@H]1O5 |  | inactive | inactive
4 | O=C1/C(=C/c2ccc(F)cc2)C[C@@]2(O)[C@H]3Cc4ccc(O)c5c4[C@@]2(CCN3CC2CC2)[C@H]1O5 | Active |  | 
